Most compounds without a hit are left out; they make up all but 4.7% or so of the library.
MC4R antag cAMP – MC4R antagonists of cAMP signaling, primary screen, cell-based, TR-FRET, antagonist arm of biased-ligand search; 0.48% of 360,000 active; Melanocortin receptor 4 (Homo sapiens), P32245; inhibition, % at 6.5 µM; MC4R-expressing cells, MTII-stimulated cAMP, LANCE TR-FRET;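 active = inhibition above its plate's cutoff, the mean of tested wells on that plate plus 3 SD, cut at about 29% in these data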
Target sequence (P32245 whole entry, looked up): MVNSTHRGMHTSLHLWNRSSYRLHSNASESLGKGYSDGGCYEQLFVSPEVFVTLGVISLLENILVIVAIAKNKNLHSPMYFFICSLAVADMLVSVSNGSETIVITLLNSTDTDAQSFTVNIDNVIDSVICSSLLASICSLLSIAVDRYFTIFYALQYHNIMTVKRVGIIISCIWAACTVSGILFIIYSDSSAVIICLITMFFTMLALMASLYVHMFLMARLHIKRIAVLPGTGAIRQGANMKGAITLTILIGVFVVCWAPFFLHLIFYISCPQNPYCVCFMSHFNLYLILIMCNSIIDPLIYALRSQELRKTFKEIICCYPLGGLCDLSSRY
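System – human MC4R-expressing U2OS cells · Also added – Melanotan II · Dosing – one concentration, 6.5 µM nominal · Timing – 30-min compound, 1-h challenge, 1-h detection, room temperature · Measured by – Eu-cAMP/anti-cAMP TR-FRET, emission 671 nm · Replicates – singlicate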
AHR act – AHR activators, primary screen, cell-based, luminescence, luciferase reporter, human; 2.5% of 320,000 active; AHR-responsive luciferase reporter cells; AID 2796, 2010; activation, % at 5 µM; in the data active = activation above about 47%
m5-HT2A agonist – mouse Htr2a agonists via beta-arrestin recruitment, primary screen, cell-based, luminescence; 5-hydroxytryptamine receptor 2A (Mus musculus), P35363; CHO-K1 mHTR2A beta-arrestin complementation; percent of 30 µM serotonin response; activation, % at 7.6 µM; 0.66% of 360,000 active; AID 624169, 2012;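 active = activation above a run cutoff, the mean activation of all tested compounds plus 3 SD, cut at about 14% in these data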
FXN GAA850 act – FXN promoter activators, primary screen, cell-based, luciferase luminescence, HEK293 lucGAA850 | HEK293 lucGAA850 FXN promoter luciferase reporter, 24 h; percent of 10 µM SAHA response | activation, % at 6 µM | 0.56% of 360,000 active | AID 540364, 2011;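 active = activation above the average of all compounds screened plus 3 SD, cutoff fixed separately per campaign, cut at about 7.5% in these data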
MC4R barr agon – MC4R agonists recruiting beta-arrestin, primary screen, cell-based, luminescence, agonist arm of biased-ligand search; Melanocortin receptor 4 (Homo sapiens), P32245; U2OS MC4R beta-arrestin complementation; percent of melanotan II response, DMSO zero; activation, % at 8.9 µM; 0.98% of 360,000 active;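 active = activation above a per-plate cutoff, the mean activation of sample wells on that plate plus 3 SD, cut at about 8% in these data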
MC4R barr conf – MC4R beta-arrestin agonists, retest, confirmation, cell-based, luminescence, U2OS; 31% of 2,400 active; activation, % at 8.9 µM; U2OS MC4R beta-arrestin recruitment; scaled DMSO 0%, Melanotan II 100%; AID 602192, 2012; shares compounds with MC4R barr agon;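 active = mean activation across replicates above the hit cutoff set in the earlier primary screen, cut at about 8% in these data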
MOR DOR agonist – agonists of MOR-DOR heterodimerization, counter-screen for MC4R biased agonist project, cell-based, luminescence; U2OS PathHunter beta-arrestin, beta-gal luminescence; percent of deltorphin B response, DMSO zero; activation, % at 9.2 µM; 5.8% of 2,400 active; shares compounds with MC4R barr agon; AID 602194, 2012;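 active = mean activation across replicates exceeds the hit threshold derived in the earlier primary screen, cut at about 18% in these data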
A number is an active result; - = inactive; . = not tested or not shown.

SMILES | MC4R antag cAMP | AHR act | m5-HT2A agonist | FXN GAA850 act | MC4R barr agon | MC4R barr conf | MOR DOR agonist
Cc1cccc(OCC(=O)NNC(=O)Nc2cccc(Cl)c2)c1C | - | - | - | - | 10 | - | -
COc1cc(COc2ccc(-c3nnco3)cc2)ccc1OC(F)F | - | - | - | - | 11.9 | - | -
Cc1ccc(NC(=O)c2ccc(NCC3CCCO3)c([N+](=O)[O-])c2)cc1Cl (stereo not drawn) | - | - | - | - | 34 | 13 | 21
COc1ccc2nc(N/C(N)=N/C(=S)Nc3cccc(C)c3)nc(C)c2c1 | - | - | - | - | - | . | .
O=C(NCC1CCCO1)c1ccc(COc2ccc(F)cc2)o1 (stereo not drawn) | - | - | - | - | - | . | .
CC1=C(C(=O)N(C(C)C)C(C)C)CC(CC(=O)NCc2cccc3ccccc23)C(=O)N1Cc1ccc(F)cc1 (stereo not drawn) | . | . | - | . | . | . | .
Cc1ccc(C)c(OCCn2cc(/C=C(\C#N)C(=O)NCc3ccco3)c3ccccc32)c1 | - | - | - | - | 11 | 12 | -
Cc1cc(OCCN2CCC(Cc3ccccc3)CC2)ccc1[N+](=O)[O-] | - | - | - | - | 14 | - | -
C#CCn1c(=NC(=O)c2ccco2)sc2cccc(Cl)c21 | - | - | - | - | 33.2 | - | -
O=C(NNc1nc2ccccc2s1)Nc1ccc(Cl)c(Cl)c1 | - | - | - | - | 16 | 9.2 | -
Cc1cccc(OCC(=O)Nc2cccc(-c3nnc(-c4ccccc4)o3)c2)c1C | - | - | - | - | 30 | 15 | -
O=C1C2C3C=CC(C4CC34)C2C(=O)N1/N=C/c1ccc(-c2ccc([N+](=O)[O-])cc2)o1 (stereo not drawn) | - | - | - | - | - | . | .
Cc1cc(=O)oc2cc(OCC(=O)NC3(C#N)CCCCC3)ccc12 | - | . | - | - | - | . | .
S=C(NCCCCN(Cc1ccc(Cl)cc1)c1ccc(Br)cn1)NCCCc1cnc[nH]1 | - | . | - | - | 10 | 11 | -
CSCCC(C(=O)Nc1c(C)cccc1C)n1c(-c2cc(C)cs2)nc2ccccc21 (stereo not drawn) | . | . | - | . | . | . | .
CS(=O)(=O)c1ncc(Cl)c(C(=O)Nc2ccc(N3CCOCC3)cc2)n1 | - | - | - | - | - | . | .
COc1ccccc1Nc1nc(C)cc(C)c1C(N)=O | - | - | - | - | - | . | .
O=C(O)c1ccc(-c2nc(-c3ccc(Cl)cc3)cs2)cc1 | - | . | - | - | - | . | .
Cc1cccc(-c2nc(C#N)c(N3CCCCC3)o2)c1 | - | - | - | - | - | . | .
O=C(COc1ccc2ccccc2c1Br)Nc1ncn[nH]1 | - | - | - | - | 13 | - | -
O=C(COC(=O)/C=C/c1cccs1)Nc1ccc2ccccc2c1 | - | - | - | - | 16 | - | -
O=C(CSc1nc2ccc(NC(=O)CSc3nnnn3-c3ccccc3)cc2s1)Nc1ccccc1 | - | - | - | - | 14 | - | -
O=C(NC(=S)Nc1ccc(S(=O)(=O)N2CCCCC2)cc1)c1cccs1 | - | - | - | - | 13 | - | -
Oc1ccccc1C1CC(c2cccs2)=NC(c2cccc(Br)c2)N1 (stereo not drawn) | - | - | - | - | - | . | .
O=[N+]([O-])c1ccc(Nc2nccc(Cl)n2)cc1 | - | - | - | - | - | . | .
SMILES | MC4R antag cAMP | AHR act | m5-HT2A agonist | FXN GAA850 act | MC4R barr agon | MC4R barr conf | MOR DOR agonist
O=C(Nc1cccc2cccnc12)c1ccccc1Cl | - | - | - | - | - | . | .
CCOC(=O)[C@]12CCCC=C1N(Cc1ccc3c(c1)OCO3)C(=O)[C@H](CC(=O)N1CCCC1)C2 | . | . | - | . | . | . | .
Cc1ccc(C(=O)c2oc3ccccc3c2NC(=O)c2cc(-c3cc(C)ccc3O)n[nH]2)cc1 | - | - | - | - | - | . | .
Cc1cccnc1NC(=O)CNC(=O)COc1ccccc1 | - | - | - | - | - | . | .
CC1(C)CN(Cc2ccccc2)C(=O)[C@H]1CC(=O)Nc1ccc(Br)cc1 | - | . | - | - | - | . | .
O=C(Nc1ccc(Br)cc1)c1ccc(CSC2=NCCS2)cc1 | - | - | - | - | 29 | - | -
O=C(Nc1ccc(N2CCOCC2)cc1)c1ccc(Cl)c(S(=O)(=O)N2CCCCC2)c1 | - | - | - | - | - | . | .
O=C(Nc1ccc(F)cc1)C(c1ccccc1)N1CCN(c2ccncc2)CC1 (stereo not drawn) | . | . | - | . | . | . | .
Cc1cc(C(C)(C)C)cc(C)c1Cn1c2[n+](c3ccc(C(F)(F)F)cc31)CCCCC2 | - | - | - | - | 17 | 15 | -
COc1ccccc1C(=O)Nc1ccc2oc(-c3ccc(F)cc3)nc2c1 | - | - | - | - | 18 | - | -
Cc1ccc([C@H]2C[C@H](n3cc(C4CC4)nn3)[C@@H](O)CN2C(=O)C2CCCCC2)cc1 | - | . | - | - | - | . | .
COc1ccc([C@H]2C[C@H](O)[C@@H](n3cc(COC(=O)c4ccccc4)nn3)CN2CC2CCCCC2)cc1 | - | . | - | - | - | . | .
NC(=O)c1cc2cc(Cc3ccccc3Cl)ccc2oc1=O | - | - | - | - | 10.8 | - | -
COCCNC(=O)C1(C)CCCN(Cc2cc(C(F)(F)F)ccc2Cl)C1 (stereo not drawn) | - | . | - | - | - | . | .
O=C(COc1ccccc1)Nc1nc2cc3c(cc2s1)OCCO3 | - | - | - | - | 14 | - | -
COc1cc(/C=C(\NC(=O)c2cc(OC)c(OC)c(OC)c2)C(=O)NC(C(=O)O)c2ccccc2)cc(OC)c1OC (stereo not drawn) | - | - | - | - | - | . | .
CCc1c(C)sc(NC(=O)Cn2nc(C(F)(F)F)c3c2CCCC3)c1C#N | - | - | - | - | 10.4 | - | -

Screening results (PubChem)
